Measured values as given in ChEMBL document CHEMBL3870322, “New telmisartan-derived PPARγ agonists: Impact of the 3D-binding mode on the pharmacological profile” (Eur J Med Chem, 2016).
pEC50: −log10 of the molar value. The source made the active and inactive calls. The rule behind the calls is not given here.

What was measured:
[1] = target: T1, Peroxisome proliferator-activated receptor gamma (Homo sapiens) (UniProt P37231); assay: Intrinsic activity at Gal4 fused PPARgamma LBD (unknown origin) expressed in African green monkey COS7 cells after 42 hrs by luciferase assay relative to pioglitazone; type: cell-based; details: COS-7
T1 sequence (whole entry): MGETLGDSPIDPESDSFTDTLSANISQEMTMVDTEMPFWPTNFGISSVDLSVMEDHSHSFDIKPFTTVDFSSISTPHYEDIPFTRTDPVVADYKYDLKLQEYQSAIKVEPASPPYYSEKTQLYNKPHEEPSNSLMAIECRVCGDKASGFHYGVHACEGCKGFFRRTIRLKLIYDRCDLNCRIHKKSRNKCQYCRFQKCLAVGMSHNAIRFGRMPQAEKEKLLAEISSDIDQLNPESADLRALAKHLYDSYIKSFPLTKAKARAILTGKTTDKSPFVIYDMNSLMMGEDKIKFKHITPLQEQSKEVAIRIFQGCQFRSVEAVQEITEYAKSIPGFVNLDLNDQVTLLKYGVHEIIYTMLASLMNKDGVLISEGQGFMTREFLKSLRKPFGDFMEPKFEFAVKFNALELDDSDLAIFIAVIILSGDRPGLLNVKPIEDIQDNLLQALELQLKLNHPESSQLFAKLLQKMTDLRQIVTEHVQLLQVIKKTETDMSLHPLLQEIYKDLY
Method in brief: (§1)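 COS-7 cells (10⁴/well, 24 h, 37 °C, 5% CO₂) transfected in serum-free medium with pGal5-TK-Luc, pGal4-hPPARγ-LBD and pRenilla-CMV (Lipofectamine 2000). After 4 h, compound or DMSO added across a concentration series. Dual-luciferase readout at 42 h, firefly normalized to Renilla. Maximal activation expressed as % of pioglitazone. Mean SD of three independent experiments, each run in triplicate.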

[2] = Growth inhibition of African green monkey COS7 cells at 50 uM after 72 hrs by crystal violet staining based assay; type: cell-based, COS-7; details: chlorocebus aethiops; for growth inhibition (GI): cos-7, 72 h, 50 µM; for inhibition at 72 h, 50 µM: COS7 cells, read-out: GI
Method in brief: (§2)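 Cells seeded in complete DMEM, LNCaP at 5×10⁴/well on poly-D-lysine-coated wells, COS-7 at 3×10⁴/well. After 24 h at 37 °C, compound added at 50 µM final (DMSO vehicle). Exposure 72 h, then PBS wash, fixation in 1% […]/PBS, crystal violet staining of chromatin, absorbance 590 nm. Biomass given as % of vehicle control; mean SD of at least two independent experiments.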

[3] = target: T2, Peroxisome proliferator-activated receptor gamma (Mus musculus, UniProt P37238); assay: Full agonist activity at PPARgamma in mouse 3T3L1 preadipocytes assessed as increase in insulin induced adipocyte differentiation by measuring triglyceride accumulation at 10 uM after 9 days by Oil-Red O staining based assay relative to control; type: cell-based; details: 216 h
T2 sequence (P37238 whole entry): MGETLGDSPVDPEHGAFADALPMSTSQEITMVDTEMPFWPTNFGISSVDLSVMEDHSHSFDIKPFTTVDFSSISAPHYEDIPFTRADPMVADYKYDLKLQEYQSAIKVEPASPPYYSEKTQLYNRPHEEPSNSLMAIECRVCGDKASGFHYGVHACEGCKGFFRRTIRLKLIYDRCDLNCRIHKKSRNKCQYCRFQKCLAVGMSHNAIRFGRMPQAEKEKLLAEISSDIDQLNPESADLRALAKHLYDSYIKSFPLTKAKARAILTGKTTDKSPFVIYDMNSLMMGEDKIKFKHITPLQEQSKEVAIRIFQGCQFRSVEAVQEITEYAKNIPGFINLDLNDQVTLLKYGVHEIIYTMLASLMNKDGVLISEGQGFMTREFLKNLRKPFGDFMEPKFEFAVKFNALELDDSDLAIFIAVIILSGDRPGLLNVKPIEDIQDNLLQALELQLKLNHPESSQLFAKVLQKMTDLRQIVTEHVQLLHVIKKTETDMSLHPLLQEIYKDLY
Method in brief: (§3)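 Postconfluent 3T3-L1 cells (DMEM, 10% FCS) differentiated over 9 days: 3 days with insulin (0.17 µM) plus dexamethasone (1 µM), 3 days with insulin (0.17 µM), then 3 days medium alone. Compound present throughout at 1 or 10 µM; DMSO vehicle. Day 9: PBS wash, Oil-Red O staining 1 h, dye extracted with 80% isopropanol, A515 read, expressed as ratio to vehicle; mean SD, three independent experiments.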

[4] = target: T3, Peroxisome proliferator-activated receptor gamma (Homo sapiens, UniProt P37231); assay: Transactivation at Gal4 fused PPARgamma LBD (unknown origin) expressed in African green monkey COS7 cells after 42 hrs by luciferase assay; type: cell-based, COS-7
T3 sequence (P37231 whole entry): T1 sequence (whole entry)

3T3-L1 = assay: Induction of triglyceride accumulation in insulin-stimulated mouse 3T3L1 preadipocytes at 10 uM after 9 days by Oil-Red O staining based assay relative to control
[5] = (§4) Growth inhibition of human LNCAP cells expressing PPARgamma at 50 uM after 72 hrs by crystal violet staining based assay; type: functional; details: read-out: GI; method in brief: as §2
[6] = target: T2, Peroxisome proliferator-activated receptor gamma; assay: Full agonist activity at PPARgamma in mouse 3T3L1 preadipocytes assessed as increase in insulin induced adipocyte differentiation by measuring triglyceride accumulation at 1 to 10 uM after 9 days by Oil-Red O staining based assay relative to control; type: cell-based; details: 216 h
[7] = target: T2, Peroxisome proliferator-activated receptor gamma; assay: Full agonist activity at PPARgamma in mouse 3T3L1 preadipocytes assessed as increase in insulin induced adipocyte differentiation by measuring triglyceride accumulation at 1 uM after 9 days by Oil-Red O staining based assay; type: cell-based; details: 216 h; method in brief: as §3
LNCaP = assay: as §4; type: functional; method in brief: as §2
[8] = target: T1, Peroxisome proliferator-activated receptor gamma (Homo sapiens); assay: Intrinsic activity at Gal4 fused PPARgamma LBD (unknown origin) expressed in African green monkey COS7 cells at 20 uM after 42 hrs by luciferase assay relative to pioglitazone; type: cell-based; details: COS-7; method in brief: as §1

Compound	%max [1] [%]	growth inhibition (GI) [2]	fold change (FC) [3]	pEC50 [4]	fold change (FC) (3T3-L1)	inhibition of growth at 50 µM [5] [%]	inhibition at 72 h, 50 µM [2] [%]	Activity [6]	Activity [7]	growth inhibition (GI) (LNCaP)	%max [8] [%]
CCCc1nc2c(C)cc(-c3nc4ccccc4n3C)cc2n1Cc1ccc(-c2ccccc2C(=O)O)cc1 [TELMISARTAN]	50.9	Non-Toxic	2	5.33	–	–	–	–	–	–	–
CCCc1nc2ccccc2n1Cc1ccc(-c2ccc(C(=O)O)cc2)cc1	84.1	Non-Toxic	–	5.73	1.2	–	–	–	–	–	–
CCCc1cc2ccccc2n1Cc1ccc(-c2ccccc2C#N)cc1	21.7	–	–	5.10	–	27.4 to 54.1	36.8	–	–	–	–
CCCc1cc2ccccc2n1Cc1ccc(-c2ccccc2C(N)=O)cc1	11	–	–	–	–	27.4 to 54.1	–	–	–	–	–
CCCCCCCc1nc2ccccc2n1Cc1ccc(-c2ccccc2C(=O)O)cc1	82.5	Non-Toxic	–	6.77	–	–	–	Active	–	–	–
CCCC1Sc2ccccc2N1Cc1ccc(-c2ccccc2C(=O)O)cc1 (stereo not given)	57.4	Non-Toxic	> 3	5.98	–	–	–	–	–	–	–
CCCc1cc2ccccc2n1Cc1ccc(-c2ccccc2C(=O)O)cc1	40	–	> 3	5.73	–	27.4 to 54.1	–	–	–	–	–
CCc1ccc(CCOc2ccc(CC3SC(=O)NC3=O)cc2)nc1 (stereo not given) [PIOGLITAZONE]	–	Non-Toxic	–	–	–	55.8	–	–	–	–	–
CCCCCc1nc2ccccc2n1Cc1ccc(-c2ccccc2C(=O)O)cc1	55.4	Non-Toxic	–	6.40	–	–	–	Active	–	–	–
CCCCCCc1nc2ccccc2n1Cc1ccc(-c2ccccc2C(N)=O)cc1	37.8	–	–	5.51	–	78.5	92.8	–	Active	–	–
CCCc1nc2ccccc2n1Cc1ccc(-c2ccccc2C(=O)O)cc1	49.6	Non-Toxic	–	5.38	3.2	–	–	–	–	–	–
CCCc1nc2ccccc2n1Cc1ccc(-c2ccccc2C(N)=O)cc1	21.1	–	–	5.50	–	33	33	–	–	–	–
CCCCCc1nc2ccccc2n1Cc1ccc(-c2ccccc2C(N)=O)cc1	16.2	Toxic	–	5.41	–	–	–	–	Active	Active	–
CCCc1nc2ccccc2n1Cc1ccc(-c2cccc(C(=O)O)c2)cc1	44.7	Non-Toxic	–	5.20	2.5	–	–	–	–	–	–
CCCC1Sc2ccccc2N1Cc1ccc(-c2ccccc2C(N)=O)cc1 (stereo not given)	–	–	–	–	–	79	69.2	–	–	–	33.1
CCCc1nc2ccccc2n1Cc1ccc(-c2ccccc2C#N)cc1	51.3	–	–	5.30	–	61.9	61.9	–	–	–	–
CCCCCCCc1nc2ccccc2n1Cc1ccc(-c2ccccc2C(N)=O)cc1	32.8	Toxic	–	6.08	–	–	–	–	Active	Active	–
CCCCCCc1nc2ccccc2n1Cc1ccc(-c2ccccc2C(=O)O)cc1	75	Non-Toxic	–	6.68	–	–	–	Active	–	–	–
